OX1R antag-1 = OX1R (human) antagonism | 330,000 tested, 1.8% active | inhibition, % at 6.6 µM | OX1R-expressing cells, FRET antagonist read-out | O43613; in the data active = inhibition mostly above about 38%, no sharp cut-off; inactive = mostly below about 40%;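 also: 0% = agonist challenge alone and 100% = reference antagonist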
GalR3 antagonist = blocks the human galanin receptor 3; O60755; HEK293 GalR3-CNG cAMP membrane potential fluorescence; galR3 body fused to GalR1 C-terminus; inhibition, % at 3 µM; 360,000 tested, 0.44% active; AID 651719;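 active = inhibition above the screen-wide average plus 3 SD, cut at about 13% in these data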;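 also: forskolin and galanin both at EC90 stimulate the cells; cAMP rise reported by CNG channel membrane potential dye signal; 0% = forskolin plus galanin with DMSO and 100% = forskolin alone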
Target sequence (O60755 1-299 limits assumed): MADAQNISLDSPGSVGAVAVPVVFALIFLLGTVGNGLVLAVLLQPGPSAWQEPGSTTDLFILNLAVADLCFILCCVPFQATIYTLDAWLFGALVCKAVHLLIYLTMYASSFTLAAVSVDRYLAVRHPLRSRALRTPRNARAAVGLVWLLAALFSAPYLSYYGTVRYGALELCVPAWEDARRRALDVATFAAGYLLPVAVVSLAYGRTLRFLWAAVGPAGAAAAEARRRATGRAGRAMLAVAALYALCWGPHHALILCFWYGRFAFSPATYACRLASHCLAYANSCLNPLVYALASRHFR
GPR7 antag = human neuropeptides B/W receptor 1 antagonism. 290,000 tested, 1.1% active. AID 1861. P48145. GPR7-expressing cells, fluorescence antagonist assay. inhibition, % at 4.4 µM; in the data active = inhibition above about 16%, passing the limit was not always enough;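 also: cells stimulated with the agonist NPW; 0% = agonist with vehicle and 100% = vehicle without agonist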
Target sequence (P48145 whole entry, looked up): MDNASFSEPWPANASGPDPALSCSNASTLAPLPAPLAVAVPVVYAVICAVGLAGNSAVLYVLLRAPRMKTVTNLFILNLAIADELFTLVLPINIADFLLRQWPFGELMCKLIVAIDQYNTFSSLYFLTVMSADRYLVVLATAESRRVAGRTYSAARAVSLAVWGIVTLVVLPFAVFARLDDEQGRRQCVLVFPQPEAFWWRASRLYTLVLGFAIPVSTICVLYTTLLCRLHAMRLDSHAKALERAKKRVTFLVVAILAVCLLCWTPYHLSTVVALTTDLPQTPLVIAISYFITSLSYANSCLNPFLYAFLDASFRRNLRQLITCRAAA
CHO parental Ca = counter-screen for OX1R antagonists: effect in parental CHO cells; parental CHO-K1, ATP-induced calcium, Fluo-8 fluorescence; inhibition, % at 5.6 µM; 330,000 tested, 0.63% active;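 active = inhibition above that plate's mean sample inhibition plus 3 SD, cut at about 26% in these data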;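 also: 0% = ATP-challenged DMSO wells and 100% = DMSO wells without ATP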
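Material: Parental CHO cells | Reagent: ATP | Compound dosing: Single nominal dose of 5.6 µM per compound | Detection: Intracellular calcium via Fluo-8 no-wash fluorescent dye | Read-out: % inhibition of ATP-induced calcium mobilization | Benchmarks: Low control ATP plus DMSO, high control DMSO only | Replicates: Singlicate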
OX1R antag-2 = human HCRTR1 antagonism; CHO/OX1R cells, Fluo-8 calcium fluorescence, orexin A; inhibition, % at 5 µM; 330,000 tested, 0.43% active; O43613;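 active = inhibition above its plate's threshold, mean inhibition of all tested compounds on the plate plus 3 SD, cut at about 37% in these data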;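 also: 0% = orexin A challenge wells and 100% = SB-334867-A antagonist wells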
GalR3 antag conf = confirmation of human galanin receptor 3 antagonists; inhibition, % at 3 µM; 1,600 tested, 59% active; shares compounds with GalR3 antagonist; HEK293 GalR3 CNG cAMP biosensor, membrane potential fluorescence; galR3 fused to GalR1 carboxy tail; challenged with forskolin and galanin at EC90; AID 652245;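 active = inhibition above the primary screen's cutoff, the mean inhibition of all screened compounds plus 3 SD, cut at about 13% in these data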;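 also: 0% = forskolin plus galanin and 100% = forskolin alone with DMSO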
CNG parental = acts as nonspecific agonist in parental HEK-CNG cells. shares compounds with GalR3 antagonist. HEK293-CNG parental cells, cAMP membrane potential fluorescence; normalised: DMSO wells 0%, forskolin wells 100%. activation, % at 3 µM. 1,600 tested, 10% active; in the data active = activation above about 1.3%
Numbers without * were called inactive; . = not tested or not shown. This is a sample that favours compounds with a hit; in the whole collection about 3.1% have one here.

SMILES	OX1R antag-1	GalR3 antagonist	GPR7 antag	CHO parental Ca	OX1R antag-2	GalR3 antag conf	CNG parental
COc1ccc(S(=O)(=O)N2CCN(CCO)CC2)cc1-c1nnc2c3ccccc3c(C)nn12	11	11	-16	6	-9	.	.
CCCCN(C)CCn1c(=S)[nH]c2ncccc2c1=O	17	40*	-2	-6	-4	4	0
Cc1cc(C)c(CN2CCN(C(=O)Cn3cc(C)c(=O)[nH]c3=O)CC2)c(C)c1	.	-8	.	.	.	.	.
COC(=O)[C@]12CCCCC=C1N(CCc1ccc(OC)c(OC)c1)C(=O)[C@H](CC(=O)NCc1ccccc1)C2	.	-7	.	.	.	.	.
CCOc1cc(CNCC2CCCN2CC)cc(Cl)c1OC (stereo not drawn)	15	15*	-5	8	-17	3	1
CCc1ccc(CNCc2ccc(OCC(O)CN(C)Cc3ccccc3)cc2)nc1 (stereo not drawn)	9	56*	-12	-23	-30	14*	15*
Cn1c(=O)c(=O)n(C)c2cc(S(=O)(=O)N3CCN(Cc4ccccc4)CC3)ccc21	16	-3	-7	-7	-29	.	.
CCN(CC)S(=O)(=O)c1cccc(NC(=O)COC(=O)c2[nH]c(C)c(C(C)=O)c2C)c1	.	28*	.	.	.	97*	0
Cc1cccc(C)c1NC(=O)C1(C)CSCC(=O)N1CCOc1ccccc1 (stereo not drawn)	.	2	.	.	.	.	.
COc1ccc(C=O)c2[nH]c3c(Cl)ncnc3c12	.	14*	-24	.	.	29*	0
Cc1ccc(/C=C/C(=O)Nc2ccccc2C(N)=O)cc1	17	.	5	-9	-14	4	0
NC(=O)c1ccc(N2CCN(S(=O)(=O)c3cccs3)CC2)c([N+](=O)[O-])c1	15	101*	.	46*	56*	102*	-1
COc1ccc(C(=O)c2[nH]c(N)c(C(=O)NCCc3c[nH]c4ccccc34)c2-c2ccc(Br)cc2)cc1	.	-2	.	.	.	.	.
CC1=CC(=O)C(C(C)C)=C/C1=N/OS(=O)(=O)c1ccccc1	64*	92*	81*	71*	75*	35*	0
Brc1ccc(N2O[C@H]3C=C[C@@H]2C3)nc1	.	-7	.	.	.	.	.
COc1cccc(-c2ccc(-c3noc(-c4cccs4)n3)c(OC)n2)c1	12	15*	0	-10	-20	13*	1
COc1cccc2[nH]c3c(N4CCC(C)CC4)ncnc3c12	7	86*	4	-20	-22	96*	1
O=C1CN(C(=O)c2cccc([N+](=O)[O-])c2)CC(=O)N1	8	-10	-15	-13	-13	.	.
C=C(C1=CCN(S(=O)C(C)(C)C)[C@@H]1CCO)c1ccccc1 (stereo partly drawn)	.	-8	.	.	.	.	.
Cc1ccc(S(=O)(=O)N(CC(=O)N2CCCCC2)c2cccc(C)c2)cc1	42	-1	-6	-23	-21	.	.
CCCOC(=O)c1ccc(OCC(O)Cn2c(C)nc3ccccc32)cc1 (stereo not drawn)	.	105*	-1	.	.	123*	0
COc1cccc(Cn2nc(C(=O)O)c3ccccc3c2=O)c1	24	19*	-12	-2	-29	16*	0
O=C(N[C@@H](Cc1cccnc1)C(=O)N1CCC[C@H]1C(=O)NC1CCCC1)c1ccccc1	.	-1	.	.	.	.	.
O=C(CN1CCOCC1)Nc1ccc2c(c1)OCO2	24	-4	-4	-4	-11	.	.
CC(=O)N/C(=C/c1ccc2c(c1)OCO2)C(=O)NC(Cc1ccccc1)C(=O)O (stereo not drawn)	22	16*	.	-17	-17	0	0
SMILES	OX1R antag-1	GalR3 antagonist	GPR7 antag	CHO parental Ca	OX1R antag-2	GalR3 antag conf	CNG parental
CC(Sc1nc(NCc2ccccc2)nc(N(C)C)n1)C(=O)Nc1ccccc1 (stereo not drawn)	16	-6	10	-15	-11	.	.
O=C(NCC1CCCN1S(=O)(=O)c1cccs1)c1ccc(F)c(F)c1 (stereo not drawn)	24	-2	.	-18	-20	.	.
Clc1cccc(CNCCNCc2cccc(Cl)c2)c1	7	22*	-3	-1	-5	12	2.5*
Cn1ccnc1C(=O)c1cccc([N+](=O)[O-])c1	39	1	2	-10	-18	.	.
Cc1ccc(S(=O)(=O)NCC2CCN(C(=O)C(=O)c3cccs3)CC2)cc1	.	-5	.	.	.	.	.
CCCCn1c(=O)[nH]c(=O)c2c1nc(Cn1ncc(Cl)c(Cl)c1=O)n2CCC	14	23*	-9	-31	-34	20*	0
O=C(NC1CCCc2c1cnn2-c1ccccc1F)c1ccncc1 (stereo not drawn)	.	32*	.	.	.	75*	0
CCOc1ccc(-c2c[n+]3c(n2-c2ccccc2)CCCCC3)cc1	12	56*	25*	3	-19	71*	0
COCOc1cc(O)c(C(=O)/C=C/c2ccccc2)c(OCOC)c1	18	22*	.	-7	-39	20*	0
N#Cc1c([N+](=O)[O-])cc([N+](=O)[O-])cc1S(=O)(=O)Cc1ccccc1	28	64*	.	17	-2	25*	-1
CCCCCn1c(=O)[nH]c2cc(C(=O)N3CCN(Cc4ccc5c(c4)OCO5)CC3)ccc2c1=O	23	99*	19	-1	-11	106*	-1
Cc1ccc(C(=O)Nc2nc(-c3ccccn3)cs2)s1	6	-3	.	-12	7	.	.
C=C1C(=O)C23CCC4C(C)(C(=O)OC)CCCC4(C)C2CCC1(O)C3 (stereo not drawn)	.	37*	.	.	.	48*	1.6*
CN1CCN(C(=S)NC(=O)c2ccc(Br)cc2)CC1	-1	-6	-15	-2	-9	.	.
COc1cc(C#Cc2c(-c3ccccc3OC)oc3ccccc23)cc(OC)c1	7	13*	.	-28	-5	6	0
COc1ccc(NS(=O)(=O)c2ccc(-n3nnc4ccccc43)c([N+](=O)[O-])c2)cc1	12	-4	7	-6	-3	.	.
CCOC(=O)C(CN1CCCC1)c1ccccc1 (stereo not drawn)	14	2	.	4	-4	.	.
COc1ccc(C(=S)N2CCCCCC2)cc1	8	13*	-1	-9	2	0	0
COc1ccccc1C(=O)Nc1ccc(Cc2ccncc2)cc1	15	-4	6	-10	-23	.	.

Compound activity as filed in PubChem.
